Holding throughout (format): functional
Test [1] deals with Aphis craccivora. Briefly: Insecticidal activity against apterous adult stage of Aphis craccivora (cowpea aphid) in horsebean leaves assessed as mortality at 500 mg/l at 25 +/-1 degC treated for 5 secs measured after 24 hr by leaf-dip method. The method in brief:
(§1)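 Leaf-dip assay: horsebean leaves carrying 40-60 apterous adults were dipped in diluted compound, excess liquid was blotted off with filter paper, and they were held at 25 ± 1 °C, 50% RH. Controls were water containing Triton X-100. Mortality was scored 24 h after treatment, with three repetitions per treatment. Data were adjusted and subjected to probit analysis.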

The test system of test [2] is Mythimna separata. Description: Insecticidal activity against second instar larval stage of Mythimna separata (Oriental armyworm) in compound pretreated corn leaves assessed as mortality at 500 mg/l at 25 +/-1 degC after 48 hr.
The test system of test [3] is Aphis craccivora. Briefly: Insecticidal activity against apterous adult stage of Aphis craccivora (cowpea aphid) in horsebean leaves assessed as mortality at 25 +/-1 degC treated for 5 secs measured after 24 hr by leaf-dip method. The method in brief: as §1
Test [4] deals with Mythimna separata. Description: Insecticidal activity against second instar larval stage of Mythimna separata (Oriental armyworm) in compound pretreated corn leaves assessed as mortality at 25 +/-1degC after 48 hr.
Test [5] deals with Nilaparvata lugens. Description: Insecticidal activity against macropterous adult stage of imidaclopride-sensitive Nilaparvata lugens (brown planthopper) assessed as concentration required to induce mortality per pest at 25 +/-1 degC applied topically to the prothorax notum of insect prior to rearing on rice seedlings measured after 48 hr by microtopical application technique. In outline: (§2)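 Microtopical application on unmated macropterous adult females aged 2-3 days. Compounds were serially diluted in acetone, and a 0.08 μL droplet was applied to the prothorax notum under CO2 anesthesia. About 30 insects were used per concentration, with three repeats; controls received acetone. Insects were then reared on soilless seedlings at 25 ± 1 °C, 16/8 h light/dark. LC50 (ng/pest) was obtained from probit regression lines.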

Test [6] relates to Nilaparvata lugens. Description: Toxicity ratio of imidacloprid LC50 to compound LC50 for macropterous adult stage of imidaclopride-resistant Nilaparvata lugens (brown planthopper) after 48 hr by microtopical application technique. The method in brief:
(§3)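 Toxic ratio is imidacloprid's baseline-toxicity LC50 divided by the compound's LC50. LC50 values come from topical application of acetone solutions (0.08 μL droplet, prothorax notum, CO2 anesthesia) to unmated macropterous females aged 2-3 days, about 30 per concentration, three repeats. Insects were reared on seedlings at 25 ± 1 °C, and values were derived by probit analysis.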

Test [7] relates to Nilaparvata lugens. Description: Toxicity ratio of imidacloprid LC50 to compound LC50 for macropterous adult stage of imidaclopride-sensitive Nilaparvata lugens (brown planthopper) after 48 hr by microtopical application technique. In outline:
as §3

In test [8] the test system is Nilaparvata lugens. Briefly: Insecticidal activity against macropterous adult stage of imidaclopride-resistant Nilaparvata lugens (brown planthopper) assessed as concentration required to induce mortality per pest at 25 +/-1 degC applied topically to the prothorax notum of insect prior to rearing on rice seedlings measured after 48 hr by microtopical application technique. In outline: as §2

Each structure is given as a SMILES string.

In the case of `O=[N+]([O-])/C=C1/NCCN1Cc1ccc(Cl)nc1`, the mortality at 500 µg/mL with Aphis craccivora [1] and in the test on Mythimna separata [2] was 100% throughout. For the same molecule, the LC50 was determined as 5.12 µM in the test on Aphis craccivora [3] and 70.9 µM in the test with Mythimna separata [4].

As for `O=[N+]([O-])C1=C2N(Cc3ccccc3)CCN2[C@@H]2CC[C@H]1O2`, the mortality at 500 µg/mL with Aphis craccivora [1] came to 13.6%; with Mythimna separata [2] it was 0%.

In the case of `O=[N+]([O-])C1=C2N(Cc3ccc(Cl)cc3)CCN2[C@@H]2CC[C@H]1O2`, the mortality at 500 µg/mL with Aphis craccivora [1] came out at 95.7%; in the test on Mythimna separata [2] it was 0%.

With `O=[N+]([O-])/C(=C1/NCCN1Cc1ccc(Cl)nc1)C(O)/C=C(\C1=NCCN1Cc1ccc(Cl)nc1)[N+](=O)[O-]` (configuration not stated), the mortality at 500 µg/mL in the test with Aphis craccivora [1] amounted to 78.1%; in the test with Mythimna separata [2] it was 100%. Further, in the test on Mythimna separata [4], the LC50 came to 195 µM.

As to `COC(/C=C(\C1=NCCN1Cc1ccc(Cl)nc1)[N+](=O)[O-])/C(=C1\NCCN1Cc1ccc(Cl)nc1)[N+](=O)[O-]` (configuration not stated), the mortality at 500 µg/mL with Aphis craccivora [1] is 97.7%; in the test on Mythimna separata [2] it was 100%.

On to `O=[N+]([O-])/C(=C/C/C=C(\C1=NCCN1Cc1ccc(Cl)nc1)[N+](=O)[O-])C1=NCCN1Cc1ccc(Cl)nc1`, for which the mortality at 500 µg/mL in the test with Aphis craccivora [1] and in the test with Mythimna separata [2] was 100% each time. For the same molecule, the LC50 is 9.51 µM in the test with Aphis craccivora [3] and 28 µM with Mythimna separata [4].

As to `O=[N+]([O-])C1=C2N(Cc3ccc(Cl)nc3)CCN2[C@@H]2CC[C@H]1O2`, the mortality at 500 µg/mL in the test on Aphis craccivora [1] and in the test on Mythimna separata [2] was 100% each time. In addition, the LC50 in the test on Nilaparvata lugens [5] was 0.0742 ng; in the test on Aphis craccivora [3], 4.71 µM; in the test on Mythimna separata [4], 38.7 µM; in the test on Nilaparvata lugens [8], 0.4925 ng. The results for the RatioLC50 with Nilaparvata lugens [6] and in the test with Nilaparvata lugens [7] were 40.4 and 1.77, respectively.

As for `O=[N+]([O-])C1=C2N(Cc3cnc(Cl)s3)CCN2[C@@H]2CC[C@H]1O2`, the mortality at 500 µg/mL in the test with Aphis craccivora [1] and with Mythimna separata [2] was 100% each time. In addition, the LC50 in the test on Aphis craccivora [3] came out at 8.83 µM; in the test on Mythimna separata [4], 49.6 µM.

For `O=[N+]([O-])/N=C1\NCCN1Cc1ccc(Cl)nc1` [IMIDACLOPRID], the mortality at 500 µg/mL in the test with Aphis craccivora [1] and in the test with Mythimna separata [2] was 100% throughout. Further, the LC50 in the test on Nilaparvata lugens [5] amounted to 0.1316 ng; in the test on Aphis craccivora [3], 35 µM; with Mythimna separata [4], 125 µM; with Nilaparvata lugens [8], 22.1614 ng. Further, the RatioLC50 in the test on Nilaparvata lugens [6] and in the test with Nilaparvata lugens [7] was 1 in each case.

Values taken from ChEMBL document CHEMBL3045003, “Divalent and oxabridged neonicotinoids constructed by dialdehydes and nitromethylene analogues of imidacloprid: design, synthesis, crystal structure, and insecticidal activities” (2010).
